Experimental data pooled from the literature.
Lines come from different studies, so protocols differ.

CCc1nc2c(C)cc(N3CCN(CC(=O)N4CC(O)C4)CC3)cn2c1N(C)c1nc(-c2ccc(F)cc2)c(C#N)s1 — Tmax (human; plasma; oral; 60 mg; fed, healthy volunteers): 0.5 h
Oc1c(Br)cc(Cl)c2cccnc12 — MRT (Sprague-Dawley rat; plasma; subcutaneous; 10 mg/kg): 7.8 h
CCOC(=O)[C@@]12C[C@@H]1[C@@H](n1ccc3c(NC)nc(C#Cc4ccc(Cl)s4)nc31)[C@H](O)[C@@H]2O — MRT (male Sprague-Dawley rat; plasma; oral; 10 mg/kg): 2.75 h
C=CC(=O)N(C)CCOc1c(N)ncnc1-c1cc(F)cc(NC(=O)c2ccc(C3CC3)cc2F)c1C — Tmax (human; blood; oral; 30 mg; single dose, healthy volunteers): 0.5 h
CC(C)(O)c1ccccc1-c1ccc2[nH]c(/C=C/c3ccc(C(F)(F)F)cc3)nc2c1 — Tmax (male human; plasma; oral; 1 mg; single dose, fasted): 4.44 h
CC(C)n1cc(C#N)c2cc(-n3cc(C(=O)O)cn3)ccc21 — Tmax (human; plasma; oral; 10 mg; single dose, fasted, healthy volunteers): 2.8 h
COc1ccc([C@@H]2CN(C(=O)[C@@H](O)CO)C[C@@]2(C)[C@@H](C)O)cc1OC1CN(c2ccc(C)cn2)C1 — Tmax (human; plasma; oral; 10 mg; single dose, healthy volunteers): 2 h
O=C(Nc1cc(F)c(F)c(F)c1)c1ccc(F)c(S(=O)(=O)NCc2cccc(B(O)O)c2)c1 — MRT(0-inf) (male Sprague-Dawley rat; plasma; intravenous; 2 mg/kg): 0.83 h
Cc1cn2nc(-c3cc(=O)n4cc(N5CCNC6(CC6)C5)ccc4n3)cc(C)c2n1 — fraction unbound (rat; plasma): 0.16
CCc1cc(C(=O)NC)c2nccc(N3CCc4c(cc(Cn5ccnc5)cc4-c4cn(C)nc4C(F)(F)F)C3=O)c2c1 — MRT(0-inf) (male Sprague-Dawley rat; plasma; intravenous; 3 mg/kg): 0.4 h
C[C@@H](Nc1cc(F)cc(F)c1)c1cc(C(=O)N(C)C)cc2c(=O)cc(N3CCOCC3)oc12 — Tmax (human; plasma; oral; 60 mg; patients): 4.08 h
